# Measurements gathered from unrelated publications.
# Each line is one published result; the experiments were not run side by side.
# Target: High affinity nerve growth factor receptor (NTRK1, Homo sapiens, UniProt P04629)
Structure (SMILES),read-out,mode,technique,tested at,measurement,value
CNC(=O)Nc1ccc2c(c1)CC[C@@]21OC(=O)N(CC(=O)N(Cc2ccc(F)cc2)[C@@H](C)C(F)(F)F)C1=O,cell-free assay,,competition with immobilised ligand,1 µM,remaining binding,81%
O=C(Nc1ccc2[nH]ncc2c1)c1cccc(NC(=S)Nc2ccc(F)cc2F)c1,enzyme activity,inhibitor,FRET,1 µM,inhibition,67.3%
CCN(CC)CCNC(=O)c1c(C)[nH]c(/C=C2\C(=O)Nc3ccc(F)cc32)c1C,enzyme activity,inhibitor,,1 µM,remaining activity,2%
FC(F)(F)Oc1cccc(-c2cnc3ccc(-c4ccncc4)nn23)c1,enzyme activity,inhibitor,radiometric,1 µM,activity vs control,16%
CC(C)(C)c1nc2c(s1)c1nc(N)ncc1c1ccc(NS(=O)(=O)c3c(F)cccc3F)c(F)c12,enzyme activity,inhibitor,radiometric,1 µM,remaining activity,54%
FC(F)c1nc2ccccc2n1-c1nc(N2CCOCC2)nc(N2CCOCC2)n1,enzyme activity,inhibitor,,10 µM,remaining activity,83%
O=C(Nc1ccc(F)cc1)Nc1cccc(C(=O)Nc2ccc3[nH]ncc3c2)c1,enzyme activity,inhibitor,FRET,1 µM,inhibition,63.2%
Nc1ncnc2occ(-c3ccc(NC(=O)Nc4cc(C(F)(F)F)ccc4F)cc3)c12,cell-free assay,,,20 µM,remaining signal,0%
O=C(Nc1cccc(C(=O)Nc2ccc3[nH]ncc3c2)c1)Nc1ccccc1Cl,enzyme activity,inhibitor,FRET,1 µM,inhibition,37.7%
N#CCCc1ccc2c(c1)-c1[nH]c3ccc([N+](=O)[O-])cc3c1CC(=O)N2,cell-free assay,,,0.5 µM,remaining signal,115%
CCN(CC)c1ccc(C2=NNC(=O)CC2C)cc1[N+](=O)[O-] (stereo not drawn),enzyme activity,inhibitor,,10 µM,remaining activity,118%
Cc1ccc(NC(=O)c2ccc(CN3CCN(C)CC3)cc2)cc1Nc1nc(-c2cccnc2)cs1,cell-free assay,,,0.5 µM,remaining signal,97.1%
CCCOc1ccc([C@H]2[C@H](C(=O)O)[C@@H](c3ccc4c(c3)OCO4)CN2CC(=O)Nc2c(CC)cccc2CC)cc1,cell-free assay,,competition with immobilised ligand,1 µM,remaining binding,84%
O=C1Nc2ccc(Cl)cc2C1=Cc1cc(Cl)c(O)c(Cl)c1,cell-free assay,,,0.5 µM,remaining signal,87.4%
CCCOc1ccc(OC)c(F)c1C(=O)c1ccc(C(=O)N[C@@H]2CNC[C@H]2NC(=O)c2ccc3[nH]ncc3c2)cc1,enzyme activity,inhibitor,,10 µM,remaining activity,46%
Cc1ccc(C(=O)Nc2ccc(CN3CCN(C)CC3)c(C(F)(F)F)c2)cc1C#Cc1cnc2cccnn12,cell-free assay,,,23.5 nM,remaining signal,26%
Cc1sc(C(=O)NC2COC2)cc1-n1cc(NC(=O)Nc2c(F)cccc2Cl)cn1,enzyme activity,inhibitor,,10 µM,remaining activity,81%
O=C(Nc1cccc(Cl)c1)Nc1cccc(C(=O)Nc2ccc3[nH]ncc3c2)c1,enzyme activity,inhibitor,FRET,1 µM,inhibition,47.4%
CCS(=O)(=O)c1cc2cc(C[C@](O)(CC(C)(C)c3ccc(F)cc3C(N)=O)C(F)(F)F)[nH]c2cn1,cell-free assay,,competition with immobilised ligand,1 µM,remaining binding,82%
CN(c1nccc(-c2cnn3ncccc23)n1)C1CC1,cell-free assay,,,1 µM,remaining signal,100%
CNC(=O)c1ccc(Nc2ncc(C(F)(F)F)c(NCc3nccnc3N(C)S(C)(=O)=O)n2)cc1,binding,,competition with immobilised ligand,1 µM,remaining binding,13%
O=C(Nc1ccc(I)cc1)Nc1cccc(C(=O)Nc2ccc3[nH]ncc3c2)c1,enzyme activity,inhibitor,FRET,1 µM,inhibition,47.4%
COc1ccc2c(c1)O[C@H](c1ccc(OC)c(OC)c1)C[C@@H]2NC(=O)C1(c2ccc3c(c2)OC(F)(F)O3)CC1,cell-free assay,,competition with immobilised ligand,1 µM,remaining binding,100%
CN(C)C1CCN(CC#Cc2nn(C3CCCC3)c3nc(NCc4ccccc4)ncc23)C1 (stereo not drawn),enzyme activity,inhibitor,FRET,1 µM,inhibition,17%
Cc1c(NC(=O)c2cc(C(N)=O)nc3cc(F)ccc23)c(C(F)(F)F)nn1Cc1ccc(C#N)cc1,cell-free assay,,competition with immobilised ligand,1 µM,remaining binding,83%
Cc1[nH]c(/C=C2\C(=O)Nc3ccc(F)cc32)c(C)c1C(=O)N[C@H]1CCN(C(=O)N(C)C)C1,enzyme activity,inhibitor,,1 µM,remaining activity,5%
CCC(=N\O)/C(C)=C/c1ccc(F)cc1,cell-free assay,,competition with immobilised ligand,1 µM,remaining binding,83%
O=C(Nc1cccc(C(=O)Nc2ccc3[nH]ncc3c2)c1)Nc1ccccc1F,enzyme activity,inhibitor,FRET,1 µM,inhibition,42.7%
CN(C)C(=O)Cn1cc(-c2nc(C3(c4ccc(-c5cnc(N)nc5)cc4)CC3)no2)cn1,cell-free assay,,competition with immobilised ligand,1 µM,remaining binding,100%
COc1cc(/C=C/C(=O)CC(=O)/C=C/c2ccc(O)c(OC)c2)ccc1O,enzyme activity,inhibitor,,1 µM,activity vs control,93%
